Experimental data of several laboratories.
Compare with care: the assays were run in different laboratories.
Target: Acetylcholinesterase (ache, Electrophorus electricus, UniProt O42275)
Read-out: enzyme activity
Action: inhibitor
Technique: Ellman

Compound | pH | setting | IC50
CC=C1[C@H]2C=C(C)C[C@]1(N)c1cc(O)c(=O)[nH]c1C2 | – | – | 0.53 µM
Cc1c(C(=O)[C@H]2[C@H](c3c[nH]c4ccccc34)[C@H]3CCCN3[C@]23C(=O)Nc2cc(Cl)ccc23)cnn1-c1ccccc1 | – | – | > 100 µM
CCOc1ccc(C=NNC(=S)NCC(=O)c2ccccc2O)cc1 | – | – | 420 µM
CC1=C(C)C(=O)O[C@@H]([C@](C)(O)[C@H]2CC[C@H]3[C@@H]4[C@@H]5O[C@@H]5[C@@]5(O)CC=CC(=O)[C@]5(C)[C@H]4CC[C@]23C)C1 | – | – | 107 µM
COP(=O)(OC)OC(C)=C1CCOC1=O | pH 8 | – | > 1000 µM
C#CCNC(=O)c1cc2ccc(N(CC)CC)cc2oc1=O | pH 7.6 | – | > 50 µM
O=C(CNC(=S)NN=Cc1ccc([N+](=O)[O-])cc1)c1ccc(Cl)cc1 | – | – | 340 µM
O=C(NCCN1CCN(Cc2ccccc2)CC1)c1cc2ccccc2o1 | – | – | 18.5 µM
O=C(NNS(=O)(=O)c1ccc(Br)cc1)C(=O)NNS(=O)(=O)c1ccc(Br)cc1 | – | with preincubation | 3.28 µM
CC=C1[C@H]2C=C(C)C[C@]1(N)c1cc(N)c(=O)[nH]c1C2 | – | – | 0.32 µM
C#CCN(C)c1nc(NCCCCC2CCN(Cc3ccccc3)CC2)c(C#N)c(-c2ccccc2)c1C#N | – | – | 0.023 µM
CC=C1[C@H]2C=C(C)C[C@]1(N)c1cc(OCCC)c(=O)[nH]c1C2 | – | – | 10.2 µM
O=C(NCC1CCN(Cc2ccccc2)CC1)c1cc2ccccc2o1 | – | – | 30 µM
CC=C1[C@H]2C=C(C)C[C@]1(N)c1ccc(OC)nc1C2 | – | – | 3.67 µM
Cc1c(C(=O)[C@H]2[C@H](c3c[nH]c4ccccc34)[C@H]3CSCN3[C@]23C(=O)Nc2cc(Cl)ccc23)cnn1-c1ccccc1 | – | – | > 100 µM
C#CCN(C)c1nc(NCCCCC2CCN(Cc3ccccc3)CC2)c(C#N)cc1C#N | – | – | 0.00074 µM
CC=C1[C@H]2C=C(C)C[C@]1(N)c1cc(OCC)c(=O)[nH]c1C2 | – | – | 0.22 µM
Cc1c(C(=O)[C@H]2[C@H](c3cn(C)c4ccccc34)[C@H]3CCCN3[C@]23C(=O)Nc2cc(Cl)ccc23)cnn1-c1ccccc1 | – | – | > 100 µM
CC=C1[C@H]2C=C(C)C[C@]1(N(C)C)c1ccc(=O)[nH]c1C2 | – | – | 0.61 µM
Cc1c(C(=O)[C@H]2[C@H](c3c[nH]c4ccc(Br)cc34)CN(C)[C@]23C(=O)Nc2cc(Cl)ccc23)cnn1-c1ccccc1 | – | – | 27.8 µM
COc1cc2c(cc1OC)CN(S(=O)(=O)CCc1cn(-c3cnc4ccccc4c3)nn1)CC2 | – | – | 0.028 µM
